Test results reported in ChEMBL document CHEMBL4346682 (Eur J Med Chem, 2019).
Activity calls are given as the source filed them. The rule behind the calls is not given here.

How the values were obtained:
Tubulin (Homo sapiens) = Tubulin (Homo sapiens) (UniProt P68371+Q9H4B7+P0DPH7+P68366+Q13509+Q71U36+P04350+Q3ZCM7+P07437+P68363+Q9BQE3+Q6PEY2+Q13885+Q9BVA1+Q9BUF5); assay: Inhibition of human tubulin polymerization assessed as induction of tubulin polymerization destabilization at 30 uM by turbidimetric assay
CCRF-CEM = assay: Antiproliferative activity against human CEM cells measured after 96 hrs by Coulter counter method; type: functional, cell-based
Procedure, shortened: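 CEM suspension cells seeded at 60,000 cells/well with a range of compound concentrations, grown 96 h, then counted. Medium is DMEM with 10% FBS, 0.01 M Hepes and 1 mM sodium pyruvate, 37 °C, 5% CO2.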

HeLa [1] = assay: Antiproliferative activity against human HeLa cells measured after 3 days by Coulter counter method; type: functional, cell-based; conditions: 72 h
L1210 = assay: Antiproliferative activity against mouse L1210 cells measured after 96 hrs by Coulter counter method; type: functional, cell-based; conditions: L1210, 96 h
Procedure, shortened: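 L1210 suspension cells seeded at 60,000 cells/well with a range of compound concentrations, grown 96 h, counted in a Coulter counter. IC50 is the concentration reducing proliferation by 50%, mean ± SD of three independent experiments.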

HMEC-1 [2] = assay: Antiproliferative activity against human HMEC1 cells measured after 4 days by Coulter counter method; type: functional, cell-based; conditions: HMEC-1, 96 h
Tubulin (Bos taurus) = Tubulin (Bos taurus) (UniProt Q6B856+Q862L2+Q862F3); assay: Binding affinity to calf brain tubulin assessed as binding constant incubated for 30 mins in presence of R-PT by fluorescence based method
Procedure, shortened: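 Competition assay with calf brain tubulin. A premixed 0.2 µM R-PT plus 0.2 µM tubulin sample was exposed to ligand at 0–70 µM in 10 mM sodium phosphate, 0.1 mM GTP, pH 7.0, incubated 30 min at 25 °C. Fluorescence read at 456 nm (excitation 374 nm). Kb fitted by competition analysis, mean of three experiments ± StdError.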

HMEC-1 [3] = assay: Vascular disrupting activity in human HMEC1 cells at 0.4 uM after 90 mins; type: functional, cell-based
Procedure, shortened: (§1)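 HMEC-1 seeded at 60,000 cells/well on matrigel (10 mg/mL, gelled 30 min at 37 °C) in DMEM with 10% FCS. After 3 h at 37 °C, once tube-like networks formed, compound was added at 2, 0.4 or 0.08 µM. After 90 min, images taken at 100× and meshes, branching points and tube length quantified.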

HMEC-1 [4] = assay: Vascular disrupting activity in human HMEC1 cells at 0.08 to 2 uM after 90 mins; type: functional, cell-based
Procedure, shortened: as §1

HMEC-1 [5] = assay: Cell cycle arrest in human HMEC1 cells assessed as accumulation at G2/M phase at 0.4 uM measured after 24 hrs by propidium iodide based FACSCalibur flow cytometry; type: functional
Procedure, shortened: (§2)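 HMEC-1 seeded at 125,000 cells/well in DMEM with 10% FBS and exposed to compound after 24 h. After another 24 h, DNA was stained with propidium iodide and analysed by flow cytometry within 3 h. Debris and clumps were gated out, and sub-G1, G1, S and G2/M fractions estimated with region markers.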

HeLa [6] = assay: Cell cycle arrest in human HeLa cells assessed as accumulation at G2/M phase at 2 uM measured after 24 hrs by DAPI staining based HCS analysis; type: functional
HeLa [7] = assay: Cell cycle arrest in human HeLa cells assessed as accumulation at G2/M phase at 0.4 uM measured after 24 hrs by DAPI staining based HCS analysis; type: functional
HeLa [8] = assay: Cell cycle arrest in human HeLa cells assessed as accumulation at G2/M phase at 0.08 uM measured after 24 hrs by DAPI staining based HCS analysis; type: functional
HeLa [9] = assay: Cell cycle arrest in human HeLa cells assessed as accumulation at G2/M phase at 0.016 uM measured after 24 hrs by DAPI staining based HCS analysis; type: functional
HMEC-1 [10] = assay: Cell cycle arrest in human HMEC1 cells assessed as accumulation at G2/M phase at 0.08 uM measured after 24 hrs by propidium iodide based FACSCalibur flow cytometry; type: functional
Procedure, shortened: as §2

SMILES	Activity (Tubulin (Homo sapiens))	IC50 (CCRF-CEM) [nM]	IC50 (HeLa [1]) [nM]	IC50 (L1210) [nM]	IC50 (HMEC-1 [2]) [nM]	Kb (Tubulin (Bos taurus)) [×10⁶ /M]	Activity (HMEC-1 [3])	Activity (HMEC-1 [4])	Activity (HMEC-1 [5])	Activity (HeLa [6])	Activity (HeLa [7])	Activity (HeLa [8])	Activity (HeLa [9])	Activity (HMEC-1 [10])
COc1cc([C@@H]2c3cc4c(cc3[C@H](O)[C@H]3COC(=O)[C@H]23)OCO4)cc(OC)c1OC	Active	–	–	–	–	–	–	–	–	–	–	–	–	–
COc1cccc(Oc2ccccc2NC(C)=C2C(=O)CC(c3ccccc3)CC2=O)c1 (stereo unspecified)	Active	41	93	58	59	15.7	–	–	–	–	–	–	–	–
COc1ccc(Oc2ccccc2NC(C)=C2C(=O)CC(c3ccccc3)CC2=O)cc1 (stereo unspecified)	Active	120	160	140	83	5.23	–	–	–	–	–	–	–	–
CCOc1ccccc1NC(C)=C1C(=O)CC(c2ccccc2)CC1=O (stereo unspecified)	Active	190	180	190	100	13	–	–	–	–	–	–	–	–
CC(Nc1ccccc1Oc1cccc(F)c1)=C1C(=O)CC(c2ccccc2)CC1=O (stereo unspecified)	–	170	550	330	360	–	–	–	–	–	–	–	–	–
COc1ccc(/C=C\c2cc(OC)c(OC)c(OC)c2)cc1OP(=O)(O)O [FOSBRETABULIN DISODIUM]	–	–	–	13	–	–	–	–	–	–	–	–	–	–
COc1cc(Oc2ccccc2NC(C)=C2C(=O)CC(c3ccccc3)CC2=O)ccc1N (stereo unspecified)	Active	12	33	26	29	18.1	Active	Dose-dependent effect	Active	Active	Active	Active	Active	–
CC(Nc1ccccc1Oc1ccccc1)=C1C(=O)CC(c2ccccc2)CC1=O (stereo unspecified)	Active	170	79	86	160	6.46	–	–	–	–	–	–	–	–
CC(Nc1ccccc1Oc1ccc(Cl)cc1)=C1C(=O)CC(c2ccccc2)CC1=O (stereo unspecified)	–	190	500	250	260	–	–	–	–	–	–	–	–	–
CC(Nc1ccccc1Oc1cccc(N)c1)=C1C(=O)CC(c2ccccc2)CC1=O (stereo unspecified)	Active	42	82	53	41	5.56	–	–	–	–	–	–	–	–
CC(Nc1ccccc1Oc1ccc(C(C)O)cc1)=C1C(=O)CC(c2ccccc2)CC1=O (stereo unspecified)	Active	120	75	58	140	3.13	–	–	–	–	–	–	–	–
CC(Nc1ccccc1Oc1ccc(N)cc1)=C1C(=O)CC(c2ccccc2)CC1=O (stereo unspecified)	Active	37	39	40	47	11.8	Active	Dose-dependent effect	–	Active	Active	Active	Active	Active
COc1ccc(Oc2ccccc2NC(C)=C2C(=O)CC(c3ccccc3)CC2=O)cc1OC (stereo unspecified)	Active	160	54	65	140	2.24	–	–	–	–	–	–	–	–
CC(=O)c1ccc(Oc2ccccc2NC(C)=C2C(=O)CC(c3ccccc3)CC2=O)cc1 (stereo unspecified)	–	220	130	190	180	–	–	–	–	–	–	–	–	–
COc1cc2c(c(OC)c1OC)-c1ccc(OC)c(=O)cc1[C@@H](NC(C)=O)CC2	–	–	–	–	–	–	–	–	–	Active	Active	Active	Active	–
